# ALR H2O2 inh: inhibitors of human ALR sulfhydryl oxidase, primary screen, biochemical, H2O2 detection, HRP-luminol luminescence, single point | FAD-linked sulfhydryl oxidase ALR (Homo sapiens), P55789 | purified ALR, DTT oxidation | inhibition, % (concentration not given with the values) | 290,000 tested, 3.8% active | AID 485317, 2010;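 active = mean replicate inhibition above about 79%, with every replicate also reaching it, limit read from the data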
# Target sequence (P55789 whole entry, looked up): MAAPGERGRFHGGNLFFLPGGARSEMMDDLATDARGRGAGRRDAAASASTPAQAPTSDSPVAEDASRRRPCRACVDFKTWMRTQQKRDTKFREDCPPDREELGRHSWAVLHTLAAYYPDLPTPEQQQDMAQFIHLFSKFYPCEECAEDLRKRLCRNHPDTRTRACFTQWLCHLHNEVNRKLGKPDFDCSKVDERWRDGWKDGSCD
# CAL PDZ FP-1: CAL PDZ peptide-binding inhibitors, primary screen, biochemical, fluorescence polarization, Cer-tagged CAL PDZ, HTS; Golgi-associated PDZ and coiled-coil motif-containing protein (Homo sapiens), Q9HD26; purified CAL PDZ, TMR-peptide fluorescence polarization, 1 h; inhibition, % at 20 µM; 330,000 tested, 0.02% active;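 active = highest replicate inhibition of at least 40%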;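 note: plate controls were DMSO neutral control wells for no effect and unlabeled competitor peptide control wells for full effect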
#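 System: purified tagged CAL PDZ domain construct (CerCALP). Schedule: 1 h incubation at room temperature before polarization reading. Medium: 25 mM sodium phosphate pH 7.4, 150 mM NaCl, TCEP, IgG, Thesit. Read-out: percent inhibition from loss of millipolarization. Measured by: FP readout, S and P plane fluorescence. Probe or stimulus: fluorescent TMR peptide probe.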
# Dyrk1A ADPGlo: rat Dyrk1A kinase inhibitors, primary screen, biochemical, single point, plate reader. Dual specificity tyrosine-phosphorylation-regulated kinase 1A (Rattus norvegicus), Q63470. ADP-Glo luminescence, NFATc1 peptide. inhibition, % at 12.5 µM. 310,000 tested, 0.43% active. AID 504441, 2011; in the data active = inhibition above about 50%;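 note: plate controls were vehicle with enzyme for no effect and no enzyme for full effect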
# CAL PDZ FP-2: untagged CAL PDZ binding inhibitors, primary screen, biochemical, fluorescence polarization, HTS; Golgi-associated PDZ and coiled-coil motif-containing protein (Homo sapiens), Q9HD26; inhibition, % at 24.9 µM; 300,000 tested, 0.92% active; purified CAL PDZ, TMR-peptide fluorescence polarization, 1 h; AID 602252, 2012;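 active = mean inhibition of at least 30% with at least half of replicates also reaching 30%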;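 note: 0% = DMSO neutral control and 100% = excess unlabeled competitor peptide PRC23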
# Rtt109 Vps75: inhibitors of C. albicans Rtt109/Vps75 HAT, primary screen, biochemical, ThioGlo CoA-SH fluorescence, plate reader. purified Rtt109/Vps75, 4 h. inhibition, % at 34.9 µM. 330,000 tested, 0.16% active;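 active = inhibition of at least 50% in every replicate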
# Target sequence (Q5AAJ8 whole entry, looked up): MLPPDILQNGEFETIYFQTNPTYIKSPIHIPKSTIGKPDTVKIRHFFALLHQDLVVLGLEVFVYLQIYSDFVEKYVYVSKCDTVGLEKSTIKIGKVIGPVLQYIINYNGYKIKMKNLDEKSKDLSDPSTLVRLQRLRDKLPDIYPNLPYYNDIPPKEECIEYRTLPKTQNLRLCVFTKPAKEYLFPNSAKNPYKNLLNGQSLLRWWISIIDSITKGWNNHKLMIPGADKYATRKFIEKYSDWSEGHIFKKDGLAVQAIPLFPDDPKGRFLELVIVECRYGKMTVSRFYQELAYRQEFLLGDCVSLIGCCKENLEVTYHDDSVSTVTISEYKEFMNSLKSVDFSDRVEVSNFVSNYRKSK
# Numbers without * were called inactive; ? = inconclusive; . = not tested or not shown. Rows were chosen to be rich in hits. Some 4.3% of all compounds tested hit in one or more screens of this group.
SMILES,ALR H2O2 inh,CAL PDZ FP-1,Dyrk1A ADPGlo,CAL PDZ FP-2,Rtt109 Vps75
CC(=O)c1cn(CCCOc2ccccc2)c2ccccc12,-2.1,-2.9,14.8,-2.9,-6.2
FC(F)(F)c1ccccc1CCN1CCNCC1,0.9,0.8,-0.2,32.9*,-10.4
O=C(Nc1ccc(Cl)cc1)OC1CN2CCC1CC2 (centres undefined),-7.4,-0.5,2.2,47.6*,0.8
Ic1ccccc1CN[C@@H]1C2CCN(CC2)[C@@H]1C(c1ccccc1)c1ccccc1,.,-2.2,4.9,-2.0,21.1
C[C@]12C=CC(=O)C=C1C=C[C@@H]1C2CC[C@]2(C)C(=O)CCC12 (some centres undefined),?,1.6,-1.9,-1.0,-9.1
Clc1ccc(C(Cl)(Cl)Cl)c(Cl)c1,-50.0,-0.3,.,70.5*,-16.7
Oc1cc2c(cc1CN1CCN(c3ccccc3)CC1)CCC2,.,-1.4,4.2,-0.8,2.8
NS(=O)(=O)c1ccc(-c2ccc(C=C3C(=O)NC(=S)NC3=O)o2)cc1,-20.9,.,.,.,.
O=c1[nH]c(=O)n(Cc2ccc(F)cc2)c(O)c1C=NCCCO,-11.7,-1.0,2.9,3.4,-1.4
O=c1[nH]c(=S)[nH]c(O)c1N=Nc1ccc(S(=O)(=O)N2CCOCC2)cc1,95.3*,-0.8,-5.1,-0.7,1.4
COc1ccc(-n2c(O)c(/C=C3\C=Nc4ccc(Br)cc43)c(=O)[nH]c2=O)c(OC)c1,96.9*,-1.1,12.1,-3.8,-9.9
O=C(Cc1cccs1)N1CCC2(CC1)OCCO2,-3.4,-1.7,-2.4,.,4.4
O=C(c1ccco1)C12CN3CN(CN(C3)C1)C2,-3.4,-0.8,0.4,-0.6,9.4
Cc1c(N=Nc2c(O)n(Cc3ccccc3)c(=O)[nH]c2=O)c(=O)n(-c2ccccc2)n1C,19.4,-2.1,-5.8,.,10.5
COc1ccc(-n2c(O)c(/C=C3\C=Nc4ccc(Br)cc43)c(=O)[nH]c2=O)cc1,3.3,0.1,-2.2,-3.9,0.4
CCC(C)n1c(O)c(/C=N/Nc2ccccc2)c(=O)[nH]c1=S (centres undefined),99.9*,-1.4,-2.2,15.6,11.1
Fc1c(F)c(F)c(N2CCNCC2)c(F)c1F,-6.4,-4.1,.,-1.8,-3.6
Cc1cc(/C=C2/C(=O)NC(=O)N(Cc3ccco3)C2=O)c(C)n1-c1ccccc1O,80.6*,1.5,7.1,-7.7,?
CCN1CC2([N+](=O)[O-])CC=C(Cl)C([N+](=O)[O-])(C1)C2 (centres undefined),13.6,-1.7,-7.0,-0.9,-3.2
O=P(CN1CCN(c2ccccc2)CC1)(N1CCCCC1)N1CCCCC1,99.2*,-2.4,.,-1.0,12.5
CN1C(=O)C(=Cc2ccc(-c3cccc(Cl)c3)o2)C(=O)N(C)C1=O,11.6,.,.,.,.
O=C(Nc1cccc(Cl)c1)OC1CN2CCC1CC2 (centres undefined),-4.9,-2.0,-14.1,0.5,-10.4
Cc1oc(-c2cccs2)nc1CSCC(=O)N1CCC2(CC1)OCCO2,99.1*,-1.6,-2.7,3.2,4.5
FC(F)(F)c1ccccc1CN1CCN(Cc2ccccc2)CC1,-1.1,0.8,3.7,-4.5,-7.7
O=C(Cn1ncc2ccccc21)N1CCC2(CC1)OCCO2,-3.9,-0.3,0.8,0.3,8.8
SMILES,ALR H2O2 inh,CAL PDZ FP-1,Dyrk1A ADPGlo,CAL PDZ FP-2,Rtt109 Vps75
O=c1[nH]c(=O)n(Cc2ccc(F)cc2)c(O)c1/C=N/Nc1ccccc1,98.6*,1.1,4.2,-6.3,9.6
Cc1ccc2c(c1)C1CN(C)CCC1N2C(=O)c1cccs1 (centres undefined),0.2,-0.7,1.5,-0.1,-0.8
Cc1nc2ccc(P(=O)(O)O)cc2s1,-2.2,.,.,.,.
CCc1nc2ccc(N3CCN(C)CC3)cc2nc1CC,-2.4,-1.7,.,48.8*,-6.2
Clc1cc(Cl)c(-c2cc(Cl)c(Cl)cc2Cl)cc1Cl,-6.7,-1.9,.,-1.7,-12.4
O=c1oc2ccccc2c(O)c1[C@H]1c2ccc(O)cc2Oc2c1c(=O)oc1ccccc21,97.9*,-4.7,-3.9,-7.0,-3.7
COC(=O)C1=C(c2ccc(C(C)=O)cc2)C[C@@H]2CC[C@H]1N2C(=O)NC(C)C,2.5,-2.3,-1.3,-2.5,8.3
CCC(C)n1c(O)c(C=NCCc2ccccc2)c(=O)[nH]c1=S (centres undefined),.,-1.1,.,-1.6,3.6
COc1cccc(-c2nc(CS(=O)CC(=O)N3CCC4(CC3)OCCO4)c(C)o2)c1 (centres undefined),.,-0.9,-2.3,.,-5.2
CN1CCN(c2c(C#N)c(C(F)(F)F)nn2C)CC1,-15.3,-0.4,-1.0,-5.6,2.4
C=CC[C@@H](CC/C=C/C=C/CC/C=C\[C@@H]1CSC([C@@H]2C[C@@H]2C)=N1)OC,.,-0.3,.,-1.0,6.2
COC(=O)N(C)c1ccc(C(O)(C(=O)OC)C(F)(F)F)cc1 (centres undefined),-26.6,-1.6,-4.6,-2.0,-3.0
CCn1c(=O)n(CC(=O)N2CCC3(CC2)OCCO3)c(=O)c2ccccc21,-3.3,-0.6,9.1,51.9*,4.7
O=c1[nH]c(=O)n(CCC2=CCCCC2)c(O)c1/C=N/Nc1ccccc1,98.2*,-1.1,-2.1,-2.8,3.3
N#CC(C#N)=Cc1ccc(O)c(O)c1,98.1*,-0.7,46.5,-2.2,-1.0
CC(C)(C)C(=O)O[C@H]1CC[C@@]2(C)C(=CC(=O)C3C2CC[C@]2(C)C(=O)CCC32)C1 (some centres undefined),-7.2,-0.4,1.9,84.9*,-7.8
CCC(C)N1C(=O)/C(=C/c2ccc3c(c2)CCN3CCCCl)C(=O)NC1=S (centres undefined),98.2*,-2.4,2.5,-1.2,14.8
Cc1nc2cc(-c3ccc(Cl)cc3)nn2c(C)c1CCC(=O)N1CCC2(CC1)OCCO2,.,-0.8,-5.6,2.0,-11.0
COC(=O)C(O)(c1ccc2c(c1)CCCN2)C(F)(F)F (centres undefined),96.6*,-0.9,1.6,-2.1,-1.2
CCN1C(=O)NC(=O)/C(=C\c2cn(CC(=O)O)c3ccccc23)C1=O,6.5,.,.,.,.
COc1cc(C(C)=O)ccc1OC(=O)N(C)c1ccccc1,-9.6,-0.4,2.5,-2.9,13.4
CN(C)C(=S)SSC(=S)N(C)C,.,0.1,5.1,-1.7,154.1*
COc1ccc(-c2nc(CSCC(=O)N3CCC4(CC3)OCCO4)c(C)o2)cc1OC,99.8*,-2.9,2.5,-4.6,7.8
O=[N+]([O-])c1oc2ccc3ccccc3c2c1CCO,.,-0.7,2.2,-6.4,3.7
Cc1ccc(Sc2ccc(C=C3C(=O)N(C)C(=O)N(C)C3=O)o2)cc1,97.0*,-0.5,.,-3.7,14.2
O=C(C(=O)N1CCOCC1)c1cn(Cc2ccccc2)c2ccccc12,-5.6,-4.9,-1.7,-6.6,-11.6

# Screening results: PubChem BioAssay, Broad Institute
